The sample as a whole holds a higher share of hits than the screen did.
Yeast eIF2B: eIF2B (yeast) activity modulation; S. cerevisiae eIF2B-epsilon R284H, GCN4-lacZ luminescence; hit rate 0.91% among 27,000; inhibition, % at 25 µM (by protocol); AID 688;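 active means mutant luminescence inhibited past about 50% while wild type luminescence and mutant growth stay under set limits, limit read from the data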
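Material – yeast eIF2B-epsilon R284H mutant carrying GCN4–beta-galactosidase fusion · Medium – YPD yeast growth medium · Compound – one concentration, 25 µM, 0.25% DMSO · Times – 16 h at 30 °C exposure · Signal – Beta-Glo luminescence plus absorbance at 595 nm · Read-out – % inhibition of reporter signal and growth versus controls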
Numbers without * were called inactive.

What do the screens show for `O=C(CCCn1c(=O)[nH]c2cc(Cl)ccc2c1=O)NCCC1=CCCCC1`?
Yeast eIF2B: 13.3

What do the screens show for `COC(=O)CCC(=O)N1CCc2cc(S(=O)(=O)N3CCN(c4ccccc4Cl)CC3)ccc21`?
Yeast eIF2B: -34.1

Results for O=C(CCSc1nnc(-c2ccco2)o1)Nc1ccc(Cl)cc1 ?
Yeast eIF2B: 57.5*

Results for CCCCCC(=O)Nc1ccc(N2CCN(C(=O)CCC)CC2)cc1 ?
Yeast eIF2B: 5.2

How did COc1cc2ccccc2cc1C(=O)Nc1cccnc1 do in these assays?
Yeast eIF2B: 18.4

How did COc1ccc(-c2cc(=O)n(-c3nc4ccccc4[nH]3)[nH]2)cc1 do in these assays?
Yeast eIF2B: 25.8

Results for O=C(O)c1ccc(CSc2nnc(Cc3ccccc3)o2)cc1 ?
Yeast eIF2B: 12.6

Results for CCOC(=O)c1cc2occc2n1CC(=O)NCCOC ?
Yeast eIF2B: -17.4

How did Nc1ccccc1N1CCN(C(=O)c2ccccc2)CC1 do in these assays?
Yeast eIF2B: 9.6

How did Cc1cc(C)n(-c2ccc(C(=O)Nc3ccc(N4CCOCC4)cc3)cc2)n1 do in these assays?
Yeast eIF2B: 11.3

What do the screens show for `N#CC1=C(N)N2C(=C(C#N)C1c1ccccc1)Sc1ccccc12` (configuration not stated)?
Yeast eIF2B: 13.8

What do the screens show for `CCC(=O)N(Cc1cc(=O)[nH]c2ccccc12)c1cccc(C)c1`?
Yeast eIF2B: 51.2*

How did O=C(CCn1cccc1)Nc1cc(F)ccc1F do in these assays?
Yeast eIF2B: 18.8

What do the screens show for `CCOC(=O)C1=C(C)NC(SCc2cc(=O)[nH][nH]2)=C(C#N)C1c1cccs1` (configuration not stated)?
Yeast eIF2B: 55.8*

What do the screens show for `CCCCCn1c(=NC(C)=O)c(C#N)cc2c(=O)n3cccc(C)c3nc21`?
Yeast eIF2B: 27.7

How did COC(=O)c1cc2occc2n1CC(=O)Nc1cc(OC)cc(OC)c1 do in these assays?
Yeast eIF2B: 7.4

Results for O=C(Nc1ccc(F)cc1F)c1ccco1 ?
Yeast eIF2B: 49.9

What do the screens show for `Cc1occc1C(=O)NCCCc1ccccc1`?
Yeast eIF2B: 26.5

Results for CCOc1ccc(C2=Nn3c(nnc3-c3ccc(OC)cc3)SC2)cc1 ?
Yeast eIF2B: 19.9

Results for CCC(=O)N1CCc2cc(Br)cc(S(=O)(=O)N3CCN(c4ccccn4)CC3)c21 ?
Yeast eIF2B: 7.9

Results for N#Cc1ccc(-c2ccco2)nc1SCc1ccccc1 ?
Yeast eIF2B: 18.7

Results for O=c1cc(CSc2nc3ccccc3[nH]2)c2ccccc2[nH]1 ?
Yeast eIF2B: 21.5

What do the screens show for `O=C(Nc1ccccc1N1CCN(C(=O)c2ccccc2)CC1)c1cc2ccccc2o1`?
Yeast eIF2B: 50.0*

Results for CC(C)(C)C(=O)Nc1ccccc1N1CCN(C(=O)c2ccc(Cl)cc2)CC1 ?
Yeast eIF2B: 16.7

What do the screens show for `COc1ccc(OC)c(C2=Nn3c(nnc3-c3cccc(OC(C)C)c3)SC2)c1`?
Yeast eIF2B: 59.9*

Results for CCOC(=O)CN(C(=O)Cn1nnc(-c2ccc(OC)cc2)n1)C(C(=O)NC1CCCC1)c1ccc(F)cc1 (configuration not stated) ?
Yeast eIF2B: 17.4

Results for COCCNC(=O)c1ccc2c(=O)n(Cc3ccco3)c(SCC(=O)NC3CCCC3)nc2c1 ?
Yeast eIF2B: 32.5

What do the screens show for `Cc1cccc(NC(=S)NC(=O)/C=C/c2ccco2)n1`?
Yeast eIF2B: 17.6

How did COc1ccccc1-n1c(CNC(=O)c2ccco2)nnc1SCC(=O)Nc1ccc(F)cc1 do in these assays?
Yeast eIF2B: 16.5

Results for Cc1cc(C)n(C(=O)c2ccc(NC(=O)CC(C)C)cc2)n1 ?
Yeast eIF2B: 50.0*

What do the screens show for `CCOc1ccc(C2C(C#N)=C(N)SC(N)=C2C#N)cc1OC`?
Yeast eIF2B: 22.9

What do the screens show for `COc1ccc2c(c1)CCc1c(C(=O)NC3CCCCC3)noc1-2`?
Yeast eIF2B: 7.8

What do the screens show for `CCOCCCn1c(=N)c(C(=O)Nc2cc(C)on2)cc2c(=O)n3ccccc3nc21`?
Yeast eIF2B: -2.0

What do the screens show for `O=C(CCCOc1ccccc1)Nc1cccnc1`?
Yeast eIF2B: 26.1

How did O=C1CC(N2CCCc3ccccc32)C(=O)N1c1ccccc1Cl (configuration not stated) do in these assays?
Yeast eIF2B: 23.8

Results for Cc1ccc(C)c(N2CCN(S(=O)(=O)c3ccc4[nH]c(=O)c(=O)[nH]c4c3)CC2)c1 ?
Yeast eIF2B: 57.2*

Results for O=C(Nc1cccnc1)c1ccccc1Oc1ccccc1 ?
Yeast eIF2B: 63.7*
